Reference: ChEMBL document CHEMBL1150225, “Cytotoxic cholestane glycosides from the bulbs of Ornithogalum saundersiae” (J Nat Prod, 2001)

Tested on: HL-60
Assay: Cytotoxicity against human HL60 cells after 72 hrs by MTT assay
Assay type: functional, cell-based
Conditions: HL-60, 72 h
Outline: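 HL-60 leukemia cells kept in RPMI 1640 with 10% fetal bovine serum, L-glutamine, 100 units/mL penicillin and 100 μg/mL streptomycin. Cells at 3 × 10^4 cells/mL exposed continuously to compound for 72 h. Growth read by MTT reduction. IC50 (50% inhibition) calculated from each compound's dose–response curve.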

Compound `CC(C)CCC(=O)[C@@H](C)[C@@]1(O)[C@@H](O[C@@H]2OC[C@H](O)[C@H](O[C@@H]3OC[C@@H](O)[C@H](O)[C@H]3O)[C@H]2O)C[C@H]2[C@@H]3CC=C4C[C@@H](O)CC[C@]4(C)[C@H]3CC[C@@]21C` has an IC50 of 190 nM.

`CC(C)CCC(=O)[C@@H](C)[C@@]1(O)[C@@H](O[C@@H]2OC[C@H](O)[C@H](O[C@@H]3OC[C@@H](O[C@@H]4O[C@H](CO)[C@@H](O)[C@H](O)[C@H]4O)[C@H](O)[C@H]3O)[C@H]2O)C[C@H]2[C@@H]3CC=C4C[C@@H](O)CC[C@]4(C)[C@H]3CC[C@@]21C` showed an IC50 of over 10000 nM.

With `COc1cc(C(=O)O[C@H]2[C@H](O[C@@H]3[C@@H](OC(C)=O)[C@H](O[C@H]4C[C@H]5[C@@H]6CC=C7C[C@@H](O)CC[C@]7(C)[C@H]6CC[C@]5(C)[C@@]4(O)[C@H](C)C(=O)CCC(C)C)OC[C@@H]3O)OC[C@@H](O[C@@H]3O[C@H](CO)[C@@H](O)[C@H](O)[C@H]3O)[C@@H]2O)cc(OC)c1OC` the IC50 was 14 nM.

With `COc1cccc2c1C(=O)c1c(O)c3c(c(O)c1C2=O)C[C@@](O)(C(=O)CO)C[C@@H]3O[C@H]1C[C@H](N)[C@H](O)[C@H](C)O1` [DOXORUBICIN] the IC50 was 7.2 nM.
